Results taken from article PMC11374989 (Asian Journal of Pharmaceutical Sciences, 2024).
Converted amounts (≈) assume the structure as drawn.

Tests used:
[1] = Oil-water distribution coefficient; assay type: physicochemical; conditions: n-octanol/water, logP Average, 25 °C, n = 3
[2] = test system: TNF-α; assay: Anti-inflammatory activity, ELISA, LPS-treated HaCaT cells; assay type: cell-based; conditions: 5 µmol/l for 12 h, then 1 µg/ml LPS 24 h, vs LPS, n = 3
How it was run: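 HaCaT cells were grown in DMEM with 10% FBS and 1% penicillin at 37 °C and 5% CO2. They were seeded in 6-well plates and precultured to 80% confluence. Test compound was given for 12 h, then 1 µg/ml LPS for 24 h. Medium-only (36 h) and LPS-only groups served as controls. TNF-α in the supernatant was measured by ELISA; n = 3.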

[3] = test system: Sep.; assay: Minimum inhibition concentration; assay type: cell-based, Staphylococcus epidermidis; conditions: Sep. (GDMCC 1.143), 1.5 × 10^6 CFU/ml, 48 h
How it was run: (§1)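 The parent compound was dissolved in DMSO/saline (1:9) and NPs were diluted in water. Samples were serially diluted (1:1 to 1:256, v/v) in LB or RCM broth and incubated 48 h with bacteria. Growth was scored visually. P. acnes (GDMCC 1.243) was grown on RCM at 37 °C anaerobically; S. aureus (GDMCC 1.1220) and S. epidermidis (GDMCC 1.143) were grown on NA at 37 °C.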

[4] = test system: Sau.; assay: Minimum inhibition concentration; assay type: cell-based, Staphylococcus aureus; conditions: Sau. (GDMCC 1.1220), 1.5 × 10^6 CFU/ml, 48 h
How it was run: as §1

[5] = test system: P. acnes; assay: Minimum inhibition concentration; assay type: cell-based, Propionibacterium acnes; conditions: P. acnes (GDMCC 1.243), anaerobic, 1.5 × 10^6 CFU/ml, 48 h
How it was run: as §1

[6] = test system: P. acnes-induced skin inflammation; assay: P. acnes infection; assay type: in vivo, BALB/c-nu mice
How it was run: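 Six-week-old male BALB/c-nu mice were acclimatized 3 d. They received P. acnes (1.5 × 10^8 CFU/ml) daily by intradermal injection into dorsal skin at 0.05 ml/10 g; the blank group was not injected. Test compound in 1 mg/ml Carbopol 940 hydrogel was applied topically to the inflamed area at 0.05 g/10 g; controls were left untreated. Swelling length and width were measured by caliper, with volume V = a×b²/2.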

[7] = test system: P. acnes; assay: In vivo antibacterial efficiency; set-up: species or system BALB/c-nu mice; conditions: after 7 d of treatment, vs control, n = 3
How it was run: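 Six-week-old male BALB/c-nu mice were acclimatized for 3 d. They received daily intradermal dorsal injections of P. acnes at 1.5 x 10^8 CFU/ml, 0.05 ml/10 g. Test compound in 1 mg/ml Carbopol 940 hydrogel was applied topically at 0.05 g/10 g; controls were untreated. At the end, 8 mm punch biopsies were homogenized in 2 ml PBS and diluted 10 times. A 0.1 ml aliquot was plated on RCM and grown anaerobically at 37 °C for 48 h. Colonies were counted and expressed as treated vs control (%).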

[8] = test system: NF-κB (p65); assay: Immunohistochemical observation of skin; assay type: in vivo, BALB/c-nu mice; conditions: after 7 d topical hydrogel, vs control group, n = 3
How it was run: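 P. acnes-infected nude mice were treated topically with 1 mg/ml hydrogel. Skin was collected at the end of treatment and paraffin sections were immunostained with mouse anti-NF-κB p65 antibody (1:400). Staining was quantified as average optical density (AOD) per group by image analysis.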

[9] = test system: IL-8 mRNA; assay: RT-PCR of inflammatory factors, LPS-treated HaCaT cells; assay type: cell-based; conditions: 5 µmol/l for 12 h, then 1 µg/ml LPS 24 h, n = 3
[10] = Visualization of skin penetration by CLSM; assay type: in vitro ADME, BALB/c-nu nude mice; conditions: 6 h treatment
How it was run: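 Dorsal skin was excised from six-week-old male BALB/c-nu nude mice and cleared of subcutaneous tissue. It was exposed to C6-loaded nanoparticles of the test compound, since the compound itself fluoresces weakly. Skin was processed as in the HPLC retention study, then imaged by confocal microscopy. Mean skin fluorescence intensity was calculated per group.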

SMILES	logP at 24 h [1]	TNF-α expression level in supernatant [2]	MIC [3]	MIC [4]	MIC [5]	Body weight and skin tolerance ([6]; 7-d treatment period, topical 1 mg/ml hydrogel)	Reduction in swelling volume ([6]; Day 7 of treatment, topical 1 mg/ml hydrogel (Carbopol 940), 0.05 g/10 g, n = 6)	Histomorphological observation (HE staining) of skin ([6]; after 7 d topical 1 mg/ml hydrogel)	Quantity of P. acnes in the skin [7]	NF-κB p65 expression in skin (AOD) [8]	IL-8 mRNA expression [9]	Penetration of C6 into the skin (CLSM) [10]
C[C@H]1COC2=C1C(=O)C(=O)c1c2ccc2c1CCCC2(C)C [CTS, Cryptotanshinone]	4.49	although reduced, did not reach statistical significance	125 µM (≈ 37 µg/mL)	125 µM (≈ 37 µg/mL)	250 µM (≈ 74.1 µg/mL)	no significant weight loss or skin dryness and erythema	64.9%	reduction in skin thickness, accompanied by a decrease in keratinization	significantly reduced the quantity of P. acnes in the skin	slight reduction in NF-κB p65 expression	–	–
CC(C)(C)c1ccc(S(=O)(=O)/C=C/C#N)cc1 [BAY11-7085]	–	substantially suppressed TNF-α expression	–	–	–	–	–	–	–	–	restored to normal baseline levels	–
CCN(CC)c1ccc2cc(-c3nc4ccccc4s3)c(=O)oc2c1 [C6, coumarin-6]	–	–	–	–	–	–	–	–	–	–	–	solely observable in the skin's stratum corneum
